Screening results as filed in PubChem.
FLuc inh counter: Photinus pyralis luciferase inhibition counter-screen; ATPLite firefly luciferase biochemical luminescence, 10 min; inhibition, % at 10 µM; 200,000 compounds, 1.5% hits;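 active = inhibition above about 50% when tested at 10 µM, limit read from the data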
Target sequence (P08659 whole entry, looked up): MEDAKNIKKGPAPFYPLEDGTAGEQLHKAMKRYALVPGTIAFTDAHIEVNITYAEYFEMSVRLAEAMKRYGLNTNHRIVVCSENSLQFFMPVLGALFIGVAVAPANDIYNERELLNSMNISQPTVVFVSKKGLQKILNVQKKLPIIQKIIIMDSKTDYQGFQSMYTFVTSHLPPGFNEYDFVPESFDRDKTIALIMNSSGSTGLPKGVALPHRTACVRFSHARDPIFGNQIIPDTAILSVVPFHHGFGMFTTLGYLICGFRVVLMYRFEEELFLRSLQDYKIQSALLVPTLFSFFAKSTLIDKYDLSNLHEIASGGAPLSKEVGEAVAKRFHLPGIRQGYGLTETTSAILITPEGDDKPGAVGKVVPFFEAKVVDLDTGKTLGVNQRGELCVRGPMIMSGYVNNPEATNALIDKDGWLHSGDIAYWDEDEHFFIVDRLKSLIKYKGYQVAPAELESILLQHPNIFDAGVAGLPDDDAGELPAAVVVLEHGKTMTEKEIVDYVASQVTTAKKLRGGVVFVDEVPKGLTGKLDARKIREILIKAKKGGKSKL
FLuc act counter: affects firefly luciferase, flagging false hits in luciferase stimulation screens. activation factor at 10 µM. P08659. ATPlite luciferase biochemical, luminescence, 10 min; 0 = ATP-free wells, 1 = DMSO control. 200,000 tested, under 10 active;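 active = luciferase activation factor, scaled between plate controls, of at least 2 with compound at 10 µM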
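assay system = Luciferase/luciferin detection reagent, cell-free biochemical luciferase assay | also added = ATP substrate | times = 10 min post-reagent at room temperature | measured by = luminescence from luciferase reaction | measure = luciferase activation, seen as luminescence increase over controls | benchmarks = low control with PBS replacing ATP, high control enzyme plus ATP without compound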
TRAIL sens C8: sensitizes caspase-8 expressing cells to TRAIL | NB7+C8 cells + TRAIL, ATPlite viability luminescence | inhibition (viability loss, TRAIL sensitization), % at 10 µM | 360,000 compounds, 1% hits | AID 624354;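 active = compounds causing at least 50% loss of cell viability in the single-dose screen, relative to plate controls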
PPC-1+TRAIL kill: compounds killing PPC-1 cancer cells with TRAIL present (potentiator screen, no TRAIL-free arm); PPC-1 cells + TRAIL, ATPLite viability luminescence; cell killing (% activity), % at 4 µM or 5 µM; 220,000 compounds, 0.41% hits; AID 1443;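 active = cell killing above 50% in the first pass at 4 µM, then a duplicate retest at 5 µM averaging 50% or more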;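 also: plate controls were cells with TRAIL plus DMSO for no effect and medium-only wells lacking cells for full effect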
* = called active by the depositor; . = not tested or not shown. Most compounds without a hit are left out; they make up all but 1.5% or so of the library.

SMILES	FLuc inh counter	FLuc act counter	TRAIL sens C8	PPC-1+TRAIL kill
CCOc1cc(NC(=O)CCl)c(OCC)cc1NC(=O)CCl	.	.	90.7*	15.7
CCc1nnc(NC(=O)c2cc3c(s2)CCCCC3)s1	.	.	38.1	.
Cc1cc(NC(=O)c2ccc(S(=O)(=O)N3CCCC3)cc2)nc2c1c(=O)oc1ccccc12	-3.6	1	55.4*	19.9
COc1ccc(C(=O)CSc2ccc(-c3ccccc3)nn2)cc1	1.9	1	-3.5	6.7
Cn1c(=O)n(CCc2ccccc2)c(=O)c2c1nc1n2CCCN1CCc1ccccc1	-2.3	1	44.7*	7.9
CC(C)N(CCCNC(=O)c1nn(C)c2c1CS(=O)(=O)c1ccccc1-2)Cc1ccccc1	.	.	-13.7	.
O=C(NC1=C(NC2CCS(=O)(=O)C2)C(=O)c2ccccc2C1=O)c1ccccc1 (stereo unspecified)	-0.1	1	51.7*	22.8
O=C(Nc1cccc(Cl)c1)c1ccc2sc([C@H]3C[C@H](O)[C@@H](CO)O3)nc2c1	.	.	20.2	.
Cc1ccc(C2CC(c3cccs3)=NN2C(=O)CCl)cc1 (stereo unspecified)	.	.	77.4*	.
N=c1n(CC(=O)c2ccc(Br)s2)c2ccccc2n1Cc1ccccc1	.	.	55.6*	2.8
COc1ccc(N2CCN(C(=O)C(Cc3ccccc3)n3cccc3)CC2)cc1 (stereo unspecified)	-8.2	1.1	-8.3	82.0*
Cc1ccc(SCc2cn3ccccc3n2)cc1	.	.	20.5	22.7
COc1cc(S(=O)(=O)N2CCN(c3ccccc3F)CC2)ccc1Cl	74.0*	0.3	-8.8	27.6
COc1ccc(CC(=O)Nc2cccc(-c3nnc(-c4ccc(C)cc4)o3)c2)cc1OC	15.5	0.8	90.1*	16.3
Cc1ccc(C(=O)Nc2ccc3ncccc3c2)cc1	.	.	89.5*	.
C=C(CCO)C1=CCN(S(=O)C(C)(C)C)[C@H]1CCO (stereo partly specified)	.	.	-10.5	.
CCOC(=O)c1cc(C(=O)Nc2cccc(C)c2)nn1C	59.6*	0.4	34.1	21.0
Nc1ccc(-c2nc3cc([N+](=O)[O-])ccc3o2)cc1	.	.	31.9	23.4
CNc1nc(N)c([N+](=O)[O-])c(Nc2ccccc2OC)n1	.	.	-50.8	.
COc1cccc(-c2cc3nc(-c4ccccc4)cc(N4CCN(C(=O)c5ccoc5)CC4)n3n2)c1	.	.	79.0*	.
CN(C)c1cccc(C(=O)Nc2cccc(F)c2)c1	10.2	0.9	-14.5	34.5
CC(=O)Nc1ccc(N/C=C/C(=O)c2ccc(Cl)cc2)cc1	.	.	13.2	.
COCc1nn2c(N)c(C#N)cnc2c1-c1ccccc1	9.7	0.9	-4.2	3.3
COCCN(C(=O)c1cc(S(=O)(=O)N2CCCCC2)ccc1Cl)c1c(N)n(CC(C)C)c(=O)[nH]c1=O	.	.	9.1	.
CC1(C)Cc2c(sc(NC(=O)c3ccccc3)c2C(=O)O)CO1	58.9*	0.4	25.2	18.9
SMILES	FLuc inh counter	FLuc act counter	TRAIL sens C8	PPC-1+TRAIL kill
COc1cc(C(=O)NC(C)CCn2cccn2)ccc1OC1CCN(C(C)=O)CC1 (stereo unspecified)	.	.	11.2	.
CCc1cccc(NC(=S)N(CCOC)C(C)c2ccco2)c1 (stereo unspecified)	.	.	6.4	-3.8
COc1ccc2c(c1)Cc1c-2cc(Br)c(N)c1Br	.	.	3.6	.
COC(=O)N(C)C[C@@H]1OCc2cnnn2CCCC(=O)N([C@H](C)CO)C[C@H]1C	.	.	-11.7	.
COc1cc(CNCc2cc(OC)c(OC)c(OC)c2)cc(OC)c1	.	.	4.9	.
COC(=O)c1ccc(-c2ccc(Cl)cc2)nc1C	50.5*	0.5	45.6	17.0
C/C(Cn1nnc([N+](=O)[O-])n1)=N\NC(=O)c1ccccc1O	.	.	58.6*	7.0
CN(C)c1ccc(C(=S)Nc2ccccc2)cc1	55.8*	0.4	42.6	34.6
CCC(=O)Nc1ccc(NC(=O)c2ccccc2)nc1	62.1*	0.4	33.6	29.5
O=C(Nc1cccc(-c2nc3ccccc3s2)c1)c1cccs1	1.8	1	0.5	0.4
COc1ccc(Cn2c(SCc3ccc(C)cc3)nc3cc(OC)c(OC)cc3c2=N)cc1Cl	-0.6	1	93.3*	25.3
Cc1cc(C)n(-c2nc(Nc3ccccc3C)nc(-n3nc(C)cc3C)n2)n1	-10.7	1.1	.	-16.5
COc1ccc(CNC(=O)C(=O)NCC2OCCCN2S(=O)(=O)c2cccs2)cc1 (stereo unspecified)	.	.	-2.6	.
Cn1c(=O)oc2cc(S(=O)(=O)Nc3ccc(F)cc3)ccc21	.	.	-5.2	.
O/C(=C\c1nc2ccccc2nc1/C=C(\O)c1ccccc1)c1ccccc1	73.2*	0.3	-3.9	13.4
CC(C)(C)c1ccc(-c2nc3cc(N)ccc3o2)cc1	.	.	71.7*	.
COc1ncccc1-c1nnn(-c2ccc(Cl)c(Cl)c2)n1	8.6	0.9	17.5	12.6
O=C(O/N=C1\CCCc2ccccc21)c1cccs1	91.4*	0.1	-5.2	0.1
CCOC(=O)[C@]12CCCC=C1N(Cc1ccc3c(c1)OCO3)C(=O)[C@H](CC(=O)N1CCN(C(=O)C3CC3)CC1)C2	.	.	-1.4	.
CC(C)(C)c1ccc(-c2conc2N)cc1	61.2*	0.4	25.4	16.1
CC1=NN(c2ccc(C)c(C)c2)C(=O)/C1=C\C=C\c1ccc([N+](=O)[O-])o1	-9.9	1.1	79.3*	15.6
C/C(=N\Nc1ncc(Cl)cc1Cl)c1ccccn1	94.4*	0.1	89.0*	-2.8
N#CC1(NC(=O)CN2C(=O)c3ccccc3C2=O)CCCCC1	.	.	0.4	.
COc1ccc2cc3cc(C(=O)NC4CC4)sc3nc2c1	.	.	76.8*	.
COc1ccc(NC(=O)Nc2ccccc2C(N)=O)cc1	83.9*	0.2	-2.0	-1.7
SMILES	FLuc inh counter	FLuc act counter	TRAIL sens C8	PPC-1+TRAIL kill
Cc1cccc(CSc2nc3c(cc2C#N)CCC3)c1	-5.4	1.1	14.2	14.2
O=C(O)C1CCN(S(=O)(=O)c2ccc(N3CCCC3C(=O)O)c([N+](=O)[O-])c2)CC1 (stereo unspecified)	.	.	-14.9	.
Cc1ccc(C2=C/C(=C/c3cccs3)C(=O)O2)cc1	85.2*	0.1	-2.6	13.3
CCOc1cc(/C=C\[N+](=O)[O-])ccc1OCC(=O)Nc1ccccc1C	-3.7	1	63.8*	2.4
O=C(CSc1nnc(NC(=O)c2ccco2)s1)NCc1ccc2c(c1)OCO2	3.9	1	-7.4	-3.6
C(/CCc1ccccc1)=N\Nc1nc2ccccc2[nH]1	83.9*	0.2	18.4	14.3
CCN(Cc1ccccc1)S(=O)(=O)c1cc(C(=O)NC2CCCCCC2)ccc1OC	-5.2	1.1	-7.2	15.0
O=C(Nc1ccc2c(c1)OCO2)Nc1cnccn1	7.5	0.9	9.0	13.4
COc1ccccc1/C=N/OC(=O)c1ccc(F)cc1	73.8*	0.3	-9.6	15.5
COc1ccc(N2CCN(C3CC(=O)N(Cc4ccc(N5CCCC5=O)cc4)C3=O)CC2)cc1 (stereo unspecified)	-5.8	1.1	-7.5	3.8
Cc1nn(-c2ccccc2)c(Cl)c1/C=N/NC(=O)c1[nH]ncc1Br	.	.	72.7*	.
